Measurements: PubChem BioAssay AID573 (SRMLSC, 2007)
The whole screen tested about 65,000 compounds, of which about 1,400 (2.2%) were called active. This is one part of a sample in which actives are shown more often than they occur.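 The calls were made as follows: active = growth inhibition at or above a cutoff equal to the mean over every tested compound plus 3 SD (cut at about 60% in these data); inactive = the rest.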

Assay: E. coli ΔtolC antibacterial growth inhibition – strain BW25113 ΔtolC::kan, 384-well, primary screen (AID 573);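 also: growth measured after 20 h incubation at 37 °C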
Details: E. coli BW25113 tolC mutant growth, OD615; active compounds read high; screened at 10 µM (by protocol)
In short: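 signal = optical density read at 615 nm | test system = E. coli ΔtolC::kan strain BW25113 | timing = 20 h compound exposure of bacteria at 37 °C | buffer or medium = LB medium plus 50 µg/mL kanamycin | compound dosing = 10 µM final, single dose | evaluation = % inhibition of E. coli growth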

SMILES	growth inhibition
CCOC(=O)C1C(=O)C=C(c2ccc(OC)cc2)CC1c1ccco1 (configuration not stated)	85.4% (active)
COc1ccc(-c2nc(CS(=O)CC(=O)N3CCc4ccccc4C3)c(C)o2)cc1 (configuration not stated)	3.93% (inactive)
COc1ccc(Cc2nnc(NS(=O)(=O)Cc3ccccc3)s2)cc1	5.52% (inactive)
CCOc1ccccc1NC(=O)CCN1CCN(S(=O)(=O)c2ccc(OC)cc2)CC1	-7.02% (inactive)
CCCCCCn1c(SCC(=O)c2ccccc2)nc2c1c(=O)[nH]c(=O)n2C	14.9% (inactive)
Cc1nc(SCC(=O)Nc2cc(C)on2)c2c3c(sc2n1)CCCC3	12.3% (inactive)
COc1ncnc2sc3c(c12)CCCC3	2.48% (inactive)
COC(=O)c1ccc(NC(=O)CSc2nnc(CNc3ccc(OC)cc3)n2C)cc1	3.76% (inactive)
COc1cccc(-c2nnc(NC(=O)c3ccc(S(=O)(=O)N(CC(C)C)CC(C)C)cc3)o2)c1	98.8% (active)
COc1cccc(NC(=O)C2CCCN2C(=O)OCc2ccccc2)c1 (configuration not stated)	-9.18% (inactive)
COc1cc(OC)cc(C(=O)Nc2ccc(-c3nc4ccccc4o3)c(O)c2)c1	19.7% (inactive)
Cc1ccc(SCCN2C(=O)NC(C)(C)C2=O)cc1	13.1% (inactive)
Cc1cc2nc(-c3ccc(NC(=O)c4cccnc4)cc3)oc2cc1C	10.2% (inactive)
COc1ccc(Nc2cc(C)nc(-n3nc(C)cc3C)n2)cc1	17.6% (inactive)
CCCN(CCC)C(=O)C1c2ccccc2Oc2ccccc21	17.6% (inactive)
CC(C)(CSc1nncn1/N=C/c1ccco1)NS(=O)(=O)c1ccc(Cl)cc1	15.6% (inactive)
COc1ccc(-c2nnc(SC(=O)N3c4ccccc4Sc4ccccc43)o2)cc1	0.32% (inactive)
COc1ccccc1-c1cc(C(=O)N2CCCCC2)no1	7.63% (inactive)
CCCCCn1c(SCCC(C)C)nc2c1c(=O)[nH]c(=O)n2C	64.3% (active)
CNC(=O)Nc1cc(C(C)(C)C)no1	-22.1% (inactive)
CC(C)CCNC(=O)CCNS(=O)(=O)c1ccc(Cl)cc1	7.04% (inactive)
c1ccc(CSc2nnc(-c3ccco3)n2Cc2ccccc2)cc1	100% (active)
O=c1c(-c2ccccc2)coc2c(CN3CCOCC3)c(O)ccc12	-9.34% (inactive)
CN(C)[C@@H]1C(=O)C(C(N)=O)=C(O)[C@@]2(O)C(=O)C3=C(O)c4c(O)ccc(Cl)c4[C@@H](O)[C@H]3C[C@@H]12	100% (active)

SMILES	growth inhibition
COc1ccccc1N1CCN(C(=O)c2cc(-c3ccc(Br)cc3)on2)CC1	63.8% (active)
Cc1cc(NC(=O)CN2CCC(O)(c3cccc(F)c3)CC2)no1	-18.6% (inactive)
CC(C)c1nc(N2CCOCC2)c(C#N)c2c1COC(C)(C)C2	8.03% (inactive)
c1ccc(CSc2nnc(-c3ccco3)c(-c3ccco3)n2)cc1	72.5% (active)
CC(C)C(=O)N1c2ccccc2NC2=C(C(=O)CCC2)C1c1ccc(N(C)C)cc1 (configuration not stated)	-4.93% (inactive)
N#Cc1nc(-c2ccc(OCc3ccccc3)cc2)oc1NCCCN1CCOCC1	96.3% (active)
O=C(c1ccco1)N1CCN(C(=O)c2ccc(COc3ccc(F)cc3)o2)CC1	1.7% (inactive)
CCCCC(=O)N(c1ccc(OC)cc1)C1C=CS(=O)(=O)C1 (configuration not stated)	-9.87% (inactive)
CCOC(=O)c1sc(NC(=S)n2cc(C)cn2)c(C(=O)OCC)c1C	23.8% (inactive)
CCOC(=O)C1CCN(C(=O)C2CCN(S(=O)(=O)N3CCCC3)CC2)CC1	-4.22% (inactive)
COc1cc(-c2noc(C3CCCN(S(=O)(=O)c4cccc(Cl)c4)C3)n2)cc(OC)c1OC (configuration not stated)	35.2% (inactive)
CC(C)C(=O)N1CCN(c2nc(-c3ccccc3)c3c(c2C#N)CC(C)(C)OC3)CC1	4.78% (inactive)
CCCC(=O)Nc1c(O)c2ccccc2[nH]c1=O	-32.1% (inactive)
COc1ccc(N2C(=O)CC(N3CCC(C(N)=O)CC3)C2=O)cc1 (configuration not stated)	-10.9% (inactive)
COc1ccc(CCNS(=O)(=O)c2ccc(F)cc2)cc1OC	-5.35% (inactive)
C=CCSc1nc2c(c(=O)[nH]1)C(C(C)C)C(C#N)=C(N)O2 (configuration not stated)	0.15% (inactive)
CCOC(=O)C1=C(C)NC(C)=C(C(=O)OCC)C1C1=COCCO1	5.25% (inactive)
COc1ccc(OC)c(CNC(=O)C2CCCN(c3nc4ccccc4o3)C2)c1 (configuration not stated)	1.68% (inactive)
COc1c(F)c(F)c(-c2csc(N)n2)c(F)c1F	9.92% (inactive)
CCCc1nnc(NC(=O)CN2C(=O)c3ccccc3S2(=O)=O)s1	-16.8% (inactive)
CC1CCCN(c2ccc(C(=O)NCCc3ccccc3)cn2)C1 (configuration not stated)	61.4% (active)
CCOC(=O)c1c(C)[nH]c(C)c1C(=O)CSc1nc(N)cc(N)n1	-1.68% (inactive)
CC(C)CNC(=O)c1cc(-c2ccc(Br)cc2)on1	1.43% (inactive)
COCc1cc(C)nc(SCC(=O)Nc2cccc(C)c2)c1C#N	-0.31% (inactive)

SMILES	growth inhibition
Oc1c(C(c2ccccn2)N2CCOCC2)ccc2cccnc12 (configuration not stated)	29.8% (inactive)
O=C(Nc1ccccc1N1CCCCC1)c1cccc(F)c1	100% (active)
Cc1ccc(Cn2c(C)nc3c(c2=O)c2nc4ccccc4nc2n3Cc2ccco2)cc1	29.2% (inactive)
COCCn1c(C)cc(C(=O)CSc2ncnc3sc4c(c23)CCC4)c1C	0.17% (inactive)
COc1cccc(NC(=O)CN(C)S(=O)(=O)c2ccc(C)cc2)c1	13.3% (inactive)
Cc1nc2c(c(=O)n1Cc1ccco1)c1nc3ccccc3nc1n2Cc1ccccc1	14.7% (inactive)
COc1ccccc1Nc1ncnc2c1oc1ccccc12	-1.75% (inactive)
CCOC(=O)c1c(NC(=O)CSc2nnc(CN3CCOCC3)n2C)sc2c1CCCC2	5.6% (inactive)
Cc1cc(NC(=O)CCC2COc3ccccc3O2)no1 (configuration not stated)	0.5% (inactive)
CCN(CC(=O)NC(C)C)C(=O)CCNC(=O)c1ccc(Cl)cc1	-4.01% (inactive)
Cc1noc(C)c1S(=O)(=O)N(CC(=O)NCc1ccc(Cl)cc1)c1ccc2c(c1)OCO2	-5.56% (inactive)
O=C(NCc1ccco1)c1sc2cccc(F)c2c1Cl	-1.49% (inactive)
COc1cccc(NC(=O)Nc2nnc(N3CCCCC3C)s2)c1 (configuration not stated)	61.5% (active)
CCOC(=O)c1cc2cc(-c3c(C(=O)OCC)oc4cc(O)cc(O)c4c3=O)ccc2o1	87.4% (active)
Cn1c(=O)c2c(nc(SCCNS(=O)(=O)c3ccccc3)n2C)n(C)c1=O	0.89% (inactive)
Cc1ccc(OCc2nc(C#N)c(N3CCCC3)o2)cc1	5.67% (inactive)
CCOc1ccccc1-n1c(SCC(=O)NCc2ccco2)nnc1-c1ccncc1	-11.1% (inactive)
COc1cc2ccccc2cc1C(=O)Nc1ccc(S(=O)(=O)Nc2cc(C)on2)cc1	78.6% (active)
COC(=O)c1ccc2c(c1)S(=O)(=O)NC(=NCCCN1CCOCC1)S2	-18.4% (inactive)
O=C(CCCN1C(=O)CSc2ncccc21)N1CCN(c2cccc(C(F)(F)F)c2)CC1	17.9% (inactive)
CCOC(=O)C1CCc2nc3ccccc3c(=O)n21 (configuration not stated)	-18.7% (inactive)
C=CCn1c(SCc2nnc(-c3ccccc3)o2)nnc1C(O)c1ccccc1 (configuration not stated)	0.17% (inactive)
O=C1CCCN1CCCNc1ncnc2c1[nH]c1ccccc12	-26.6% (inactive)
COc1ccc(CC(=O)Nc2ccc(-c3nnc(-c4ccccc4)o3)cc2)cc1	-6.58% (inactive)
